Measurements from different studies.
Lines come from different studies, so protocols differ.
Target: SRSF protein kinase 1 (SRPK1, Homo sapiens, UniProt Q96SB4)

SMILES	assay	conditions	measurement	result
CCCCNc1ncc2c(-c3ccc(F)cc3)nn(C[C@H]3CC[C@H](N)CC3)c2n1	target engagement in cells, inhibitor, chemoproteomics	20 mM	inhibition	-21.7%
COc1cc(Cl)c(C(=O)N[C@@H](CN[C@H]2CC[C@@H](N)CC2)Cc2ccc(C#N)cc2)cc1-c1ccc(CN[C@H](C)c2ccc(C)cc2)o1	enzyme activity, inhibitor	1 µM	remaining activity	99%
Nc1nc(Nc2ccc(S(N)(=O)=O)cc2)nn1C(=O)c1c(F)cccc1F	cell-free assay	0.5 µM	remaining signal	86.4%
Cc1sc(C(=O)NC2COC2)cc1-n1cc(NC(=O)Nc2c(F)cccc2Cl)cn1	enzyme activity, inhibitor	10 µM	remaining activity	96.9%
CC(C)(C)C(=O)c1sc(NC2CCCCC2)nc1N	enzyme activity, inhibitor	10 µM	remaining activity	92%
CC(C)c1ccc(NC(=O)c2cccs2)c(-c2nc3ccccc3[nH]c2=O)c1	enzyme activity, inhibitor	1 µM	activity vs control	100%
CC(C1CC1)n1cnc2c(NCc3cccc(C(F)(F)F)c3)nc(NCCN(C)C)nc21 (stereo not drawn)	enzyme activity, inhibitor	5 µM	inhibition	> 50%
Cc1c[nH]c2nccc(Oc3c(F)cc(Nc4cc(Cl)nc(N)n4)cc3F)c12	cell-free assay, competition with immobilised ligand	0.1 µM	remaining binding	100%
FC(F)(F)Oc1cccc(-c2cnc3ccc(-c4ccncc4)nn23)c1	enzyme activity, inhibitor, radiometric	5 µM	activity vs control	96%
O=C(N1CCS(=O)(=O)CC1)N1C[C@H](c2ccc(OC(F)(F)F)cc2)C[C@H](c2nc(C3CC3)no2)C1	cell-free assay, competition with immobilised ligand	1 µM	remaining binding	100%
c1ccc(CNc2nc(N3CCOc4ccccc43)nc3c2CCCC3)cc1	target engagement in cells, inhibitor, chemoproteomics	20 mM	inhibition	4.3%
O=C(Nc1cnn(-c2csc(C(=O)NC3COC3)c2)c1)Nc1ccccc1Cl	enzyme activity, inhibitor	5 µM	remaining activity	98.7%
CC(=O)N1CCC(c2ccc(C(=O)NC(=N)N)cc2C(F)(F)F)CC1	cell-free assay, competition with immobilised ligand	1 µM	remaining binding	86%
Cc1cc(NC(=O)c2cccc3cc(-c4cccc5[nH]nc(N)c45)ccc23)ccc1F	enzyme activity, inhibitor	0.1 µM	activity vs control	98%
CO[C@H]1CC[C@H](CNc2ccc(S(=O)(=O)NC(=O)c3ccc(N4CCN(CC5=C(c6ccc(Cl)cc6)CC(C)(C)CC5)CC4)cc3Oc3cnc4[nH]ccc4c3)cc2[N+](=O)[O-])CC1	cell-free assay, competition with immobilised ligand	1 µM	remaining binding	96%
CCOc1cc(-c2nncn2C)ccc1Nc1ncc2cc(C)nc(NCC(C)(C)C)c2n1	enzyme activity, inhibitor, FRET	1 µM	inhibition	< 15%
CCCCN(CCCC)C(=O)CN1C[C@H](c2cc(OC)c3c(c2)OCO3)[C@@H](C(=O)O)[C@@H]1CC(C)(C)CCC	cell-free assay, competition with immobilised ligand	1 µM	remaining binding	100%

SMILES	assay	conditions	measurement	result
Oc1cccc(-c2nc(N3CCOCC3)c3oc4ncccc4c3n2)c1	enzyme activity, inhibitor	10 µM	remaining activity	116%
O=S(=O)(NC1CCC(c2cc(F)ccc2F)(S(=O)(=O)c2ccc(Cl)cc2)CC1)C(F)(F)F (stereo not drawn)	cell-free assay, competition with immobilised ligand	1 µM	remaining binding	100%
COc1cc(Nc2cnc(C#N)c(O[C@H](C)CN(C)C)n2)ncc1-c1cnn(C)c1	enzyme activity, inhibitor, radiometric	10 µM	remaining activity	88%
CC(C)(C)c1nc(-c2cccc(NS(=O)(=O)c3c(F)cccc3F)c2F)c(-c2ccnc(N)n2)s1	enzyme activity, inhibitor, radiometric	1 µM	remaining activity	105%
O=C(NS(=O)(=O)c1ccc(NCC2CCOCC2)c([N+](=O)[O-])c1)c1ccc(N2CCN(Cc3ccc(C(F)(F)F)cc3-c3ccc(Cl)cc3)CC2)cc1Oc1cnc2[nH]ccc2c1	cell-free assay, competition with immobilised ligand	1 µM	remaining binding	100%
COc1cc2ncnc(Nc3ccc(F)c(Cl)c3)c2cc1OCCCN1CCOCC1	cell-free assay	0.5 µM	remaining signal	98.3%
CCN(CC)CCNC(=O)c1c(C)[nH]c(/C=C2\C(=O)Nc3ccc(F)cc32)c1C	enzyme activity, inhibitor	0.3 µM	inhibition	-17%
C=CC(=O)Nc1cc(Nc2nccc(Nc3cc(Cl)c(F)cc3C(C)(C)O)n2)c(OC)cc1N1CC[C@@H](N(C)C)C1	enzyme activity, inhibitor	1 µM	inhibition	2%
CN(c1ncccc1CNc1nc(Nc2ccc3c(c2)CC(=O)N3)ncc1C(F)(F)F)S(C)(=O)=O	enzyme activity, inhibitor	1 µM	inhibition	33.5%
CC(C)(O)[C@H]1CC[C@H](Nc2ccc3ncc(-c4cccc(C(F)(F)F)c4)n3n2)CC1	enzyme activity, inhibitor	1 µM	remaining activity	100%
CN(C)c1ncnc(-c2ccc3nc(Nc4cc(CN5CCN(C(=O)CC(F)(F)F)CC5)ccn4)[nH]c3c2)c1Cl	cell-free assay, competition with immobilised ligand	1 µM	remaining binding	47%
CNC(=O)c1cc(Oc2ccc(NC(=O)Nc3ccc(Cl)c(C(F)(F)F)c3)cc2)ccn1	enzyme activity, inhibitor	10 µM	inhibition	6%
COc1ccc(COc2ccc(Cc3cnc(N)nc3N)cc2OC)cc1	cell-free assay	0.5 µM	remaining signal	90.4%
CCCOc1ccc(OC)c(F)c1C(=O)c1ccc(C(=O)N[C@@H]2CNC[C@H]2NC(=O)c2ccc3[nH]ncc3c2)cc1	enzyme activity, inhibitor	10 µM	remaining activity	97%
COc1cc2ncnc(Nc3ccc(Oc4ccccc4)cc3C)c2cc1OC	enzyme activity, inhibitor	1 µM	inhibition	0%
Cc1ccc(Nc2nccc(N(C)c3ccc4c(C)n(C)nc4c3)n2)cc1S(N)(=O)=O	enzyme activity, inhibitor	10 µM	inhibition	-3%
